Compound activity from PubChem BioAssay.
In the library only some 1.9% were active in any assay of this set; here they are far more common.
M4 PAM – positive allosteric modulators of human muscarinic M4 receptor; P08173; CHO-K1 hM4/Gqi5, Fluo-8 calcium fluorescence, ACh EC20; 0% = ACh EC20, 100% = maximal ACh; 0.4% of 360,000 active; AID 624126; activation, % at 3 µM;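 active = activation above its plate's cutoff, the mean activation of sample wells plus 3 SD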
M5 ag – agonists of human muscarinic M5 receptor (CHRM5) | CHO-K1 hM5 cells, Fluo-8 calcium fluorescence; 0% DMSO wells, 100% maximal acetylcholine response | P08912 | activation, % at 3 µM | 0.19% of 360,000 active;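 active = activation above the run's mean over test compounds plus 3 SD, cut at about 23% in these data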;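 note: signal is peak over basal fluorescence ratio across the kinetic read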
Target sequence (P08912 whole entry, looked up): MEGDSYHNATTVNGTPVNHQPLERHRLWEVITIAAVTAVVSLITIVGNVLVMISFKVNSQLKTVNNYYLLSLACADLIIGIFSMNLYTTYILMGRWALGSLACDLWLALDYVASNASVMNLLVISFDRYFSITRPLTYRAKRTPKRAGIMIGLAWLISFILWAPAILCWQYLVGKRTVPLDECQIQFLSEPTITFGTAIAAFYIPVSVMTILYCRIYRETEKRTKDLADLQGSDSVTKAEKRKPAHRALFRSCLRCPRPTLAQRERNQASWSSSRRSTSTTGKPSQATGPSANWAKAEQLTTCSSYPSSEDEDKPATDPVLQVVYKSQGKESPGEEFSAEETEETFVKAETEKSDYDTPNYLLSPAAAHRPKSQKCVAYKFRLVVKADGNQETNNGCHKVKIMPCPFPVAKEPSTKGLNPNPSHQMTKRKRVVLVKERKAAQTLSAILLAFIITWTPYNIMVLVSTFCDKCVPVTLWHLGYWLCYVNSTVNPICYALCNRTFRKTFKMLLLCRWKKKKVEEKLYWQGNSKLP
M4 ag – agonists of human muscarinic M4 receptor (CHRM4). P08173. CHO-K1 hM4/Gqi5, Fluo-8 calcium fluorescence; vehicle 0%, full acetylcholine response 100%. activation, % at 3 µM. 0.14% of 360,000 active. AID 624127;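 active = activation above the run mean over all test wells plus 3 SD, cut at about 32% in these data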;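 note: peak over basal fluorescence ratio per well then scaled between controls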
CHRM5 PAM – potentiates acetylcholine response at human M5 receptor. P08912. CHO-K1 hM5, Fluo-8 calcium, ACh EC20 PAM; 0% = ACh EC20, 100% = ACh EC100. activation, % at 3 µM. 0.3% of 360,000 active. AID 624038;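 active = activation above the run cutoff, the mean activation of all test compounds plus 3 SD, cut at about 18% in these data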
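Probe or stimulus: acetylcholine, EC20 level; Assay system: human M5 receptor in CHO-K1 cells; Schedule: compound preincubation 140 s before EC20 acetylcholine addition; Technique: intracellular calcium via Fluo-8 fluorescence; Dosing: single-point, 3 µM nominal; Read-out basis: percent activation from peak-over-basal fluorescence ratio, scaled EC20-to-EC100 acetylcholine; Repeats: one well per compound, no replicates.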
M5 antag – CHRM5 antagonism in calcium assay; P08912; CHO-hM5 cells, Fluo-8 calcium fluorescence, ACh EC80; inhibition, % at 3 µM; 0.59% of 360,000 active; AID 624040;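 active = inhibition above a per-plate cutoff, the mean of that plate's test compounds plus 3 SD, cut at about 27% in these data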
M4 antag – blocks acetylcholine activation of human M4 receptor; P08173; CHO-hM4 cells, ACh EC80, Fluo-8 calcium fluorescence; inhibition, % at 3 µM; 0.73% of 360,000 active;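 active = inhibition above its plate's cutoff, the mean inhibition of sample wells plus 3 SD, cut at about 27% in these data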
Hits are given with their value.

What do the screens show for `Cc1ccccc1CS(=O)(=O)c1nnc([C@H](CC(C)C)NC(=O)OC(C)(C)C)o1`?
M4 PAM: inactive; M5 ag: inactive; M4 ag: inactive; CHRM5 PAM: inactive; M5 antag: inactive; M4 antag: 28

Results for Cc1ccc(CN2CCNC2=O)cc1 ?
M4 PAM: 34; M5 ag: inactive; M4 ag: inactive; CHRM5 PAM: inactive; M5 antag: inactive; M4 antag: inactive

What do the screens show for `Cc1ccc2c(c1)NC(=O)[C@@]1(C)[C@@H](c3ccccc3)[C@H]3COc4ccccc4[C@@H]3N1C2=O`?
M4 PAM: inactive; M5 ag: inactive; M4 ag: inactive; CHRM5 PAM: inactive; M5 antag: inactive; M4 antag: inactive

Results for COc1ccc(CCNC(=O)CSc2c[nH]c3ccccc23)cc1OC ?
M4 PAM: inactive; M5 ag: inactive; M4 ag: inactive; CHRM5 PAM: inactive; M5 antag: inactive; M4 antag: inactive

How did CC(C)CN1CCC(CNC(=O)CCc2nnc(Cc3c[nH]c4ccccc34)o2)CC1 do in these assays?
M4 PAM: inactive; M5 ag: inactive; M4 ag: inactive; CHRM5 PAM: inactive; M5 antag: inactive; M4 antag: inactive

How did CN(C)CCOC(c1ccc(Cl)cc1)c1ccccn1 (stereo unspecified) do in these assays?
M4 PAM: inactive; M5 ag: inactive; M4 ag: inactive; CHRM5 PAM: inactive; M5 antag: inactive; M4 antag: inactive

How did CC(=O)c1sc2nc(-c3ccccc3)cc(C)c2c1N do in these assays?
M4 PAM: 42.4; M5 ag: inactive; M4 ag: inactive; CHRM5 PAM: inactive; M5 antag: inactive; M4 antag: inactive

What do the screens show for `CC(C)COc1ccc(-c2nnc(-c3ccncc3)o2)cc1`?
M4 PAM: inactive; M5 ag: inactive; M4 ag: inactive; CHRM5 PAM: inactive; M5 antag: inactive; M4 antag: inactive

How did Cc1ccc(NC(=S)NC2CCSc3ccccc32)cc1C (stereo unspecified) do in these assays?
M4 PAM: inactive; M5 ag: inactive; M4 ag: inactive; CHRM5 PAM: inactive; M5 antag: 28; M4 antag: 52

Results for O=C(Nc1ccccc1Cl)N1CCCN(c2nc(-c3ccccc3)ns2)CC1 ?
M4 PAM: inactive; M5 ag: inactive; M4 ag: inactive; CHRM5 PAM: inactive; M5 antag: inactive; M4 antag: inactive

Results for COCCN1C(=O)CCC1(C)C(=O)Nc1ccc2ccccc2c1 (stereo unspecified) ?
M4 PAM: inactive; M5 ag: inactive; M4 ag: inactive; CHRM5 PAM: inactive; M5 antag: inactive; M4 antag: inactive

How did O=C(c1ccccc1)c1ccc(C(=O)N2CCCC(C(F)(F)F)C2)cc1 (stereo unspecified) do in these assays?
M4 PAM: inactive; M5 ag: inactive; M4 ag: inactive; CHRM5 PAM: inactive; M5 antag: inactive; M4 antag: inactive

Results for O=C(CN(Cc1ccco1)C(=O)c1ccc(F)cc1F)Nc1ccccc1C(F)(F)F ?
M4 PAM: 23; M5 ag: inactive; M4 ag: inactive; CHRM5 PAM: inactive; M5 antag: inactive; M4 antag: inactive

How did NC(=O)c1cc(S(=O)(=O)N2CCCC2)ccc1OCCOc1ccccc1F do in these assays?
M4 PAM: inactive; M5 ag: inactive; M4 ag: inactive; CHRM5 PAM: inactive; M5 antag: inactive; M4 antag: inactive

What do the screens show for `Oc1c(Cl)cc(Cl)cc1CNc1nc2ccccc2[nH]1`?
M4 PAM: inactive; M5 ag: inactive; M4 ag: inactive; CHRM5 PAM: inactive; M5 antag: 37; M4 antag: inactive

Results for COc1ccc(C(CCN2CCCCC2)c2c(OC)cc(OC)c3c(-c4ccccc4)cc(=O)oc23)cc1 (stereo unspecified) ?
M4 PAM: inactive; M5 ag: inactive; M4 ag: inactive; CHRM5 PAM: inactive; M5 antag: inactive; M4 antag: 34

Results for CCN(CC)CCNC(=O)C12CC3CC(CC(C3)C1)C2 ?
M4 PAM: inactive; M5 ag: inactive; M4 ag: inactive; CHRM5 PAM: inactive; M5 antag: inactive; M4 antag: 42

How did CN1CCC(=C2c3ccccc3CCc3sccc32)CC1 do in these assays?
M4 PAM: inactive; M5 ag: inactive; M4 ag: inactive; CHRM5 PAM: inactive; M5 antag: 99; M4 antag: 99

Results for Cc1noc(C)c1S(=O)(=O)Nc1ccc2c(c1)CC(=O)N([C@H](C)CO)C[C@H](C)[C@H](CN(C)S(=O)(=O)c1ccc(F)cc1)O2 ?
M4 PAM: inactive; M5 ag: inactive; M4 ag: inactive; CHRM5 PAM: inactive; M5 antag: inactive; M4 antag: 59

What do the screens show for `CC(C)C(=O)Nc1ccc2c(c1)nc(CCN1CCCCC1)n2C`?
M4 PAM: inactive; M5 ag: inactive; M4 ag: inactive; CHRM5 PAM: inactive; M5 antag: inactive; M4 antag: inactive

How did Cn1ccnc1C1CCCCN1Cc1nc(Cc2ccccc2F)no1 (stereo unspecified) do in these assays?
M4 PAM: inactive; M5 ag: inactive; M4 ag: inactive; CHRM5 PAM: inactive; M5 antag: inactive; M4 antag: 83

Results for C[C@H](CO)N1C[C@H](C)[C@@H](CN(C)S(=O)(=O)c2ccccc2)Oc2c(NC(=O)NC3CCCCC3)cccc2C1=O ?
M4 PAM: inactive; M5 ag: inactive; M4 ag: inactive; CHRM5 PAM: inactive; M5 antag: inactive; M4 antag: inactive

What do the screens show for `COc1cc(C(=O)OC(C)CN2CCCCC2)cc(OC)c1OC` (stereo unspecified)?
M4 PAM: inactive; M5 ag: inactive; M4 ag: inactive; CHRM5 PAM: inactive; M5 antag: inactive; M4 antag: inactive

What do the screens show for `Cc1cc(OC(F)F)ccc1NC(=O)Nc1ccc([N+](=O)[O-])cc1`?
M4 PAM: inactive; M5 ag: inactive; M4 ag: inactive; CHRM5 PAM: inactive; M5 antag: 27; M4 antag: inactive

How did Cc1cccc(N(CC(=O)N2CCCC2)S(C)(=O)=O)c1 do in these assays?
M4 PAM: inactive; M5 ag: inactive; M4 ag: inactive; CHRM5 PAM: inactive; M5 antag: inactive; M4 antag: inactive

How did Cc1c(N=Cc2c(O)n(C3CCCCC3)c(=O)[nH]c2=O)c(=O)n(-c2ccccc2)n1C do in these assays?
M4 PAM: inactive; M5 ag: inactive; M4 ag: inactive; CHRM5 PAM: 20; M5 antag: inactive; M4 antag: inactive

How did c1ccc2c(c1)nc1n2CC2CON(C3CCCCC3)C12 (stereo unspecified) do in these assays?
M4 PAM: 25; M5 ag: inactive; M4 ag: inactive; CHRM5 PAM: inactive; M5 antag: inactive; M4 antag: inactive

How did CC(C)C[C@H](NC(=O)OC(C)(C)C)c1nnc(SCc2ccccc2)o1 do in these assays?
M4 PAM: inactive; M5 ag: inactive; M4 ag: inactive; CHRM5 PAM: inactive; M5 antag: inactive; M4 antag: inactive

How did Cc1c(NC(=O)c2cccs2)cccc1-c1nc2ccccc2s1 do in these assays?
M4 PAM: inactive; M5 ag: inactive; M4 ag: inactive; CHRM5 PAM: inactive; M5 antag: inactive; M4 antag: 30.9

How did Cc1cc(OCc2cc(C(=O)N3CCN(CC4CC4)CC3)no2)cc(C)c1Cl do in these assays?
M4 PAM: inactive; M5 ag: inactive; M4 ag: inactive; CHRM5 PAM: inactive; M5 antag: inactive; M4 antag: inactive
